# High-throughput results: PubChem BioAssay, several laboratories
# proKLK7 act = proKLK7 zymogen activators, primary screen, biochemical, fluorescence intensity; purified proKLK7, EDANS-DABCYL substrate fluorescence; 100% is mature enzyme control, 0% vehicle; activation, % at 7 µM; actives 0.9% (n = 370,000);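 active = activation above the mean of all tested compounds plus 3 SD, computed per campaign excluding outliers beyond control limits, cut at about 13% in these data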
# Target sequence (P49862 whole entry, looked up): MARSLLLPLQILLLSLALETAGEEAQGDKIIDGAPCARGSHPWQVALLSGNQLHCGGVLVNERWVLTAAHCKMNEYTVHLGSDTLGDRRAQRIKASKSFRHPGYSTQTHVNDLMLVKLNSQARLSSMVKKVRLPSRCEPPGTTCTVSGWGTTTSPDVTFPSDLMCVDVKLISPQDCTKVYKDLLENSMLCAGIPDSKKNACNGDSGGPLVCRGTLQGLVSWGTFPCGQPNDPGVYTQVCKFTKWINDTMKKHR
# RanGTP-Imp inh = inhibitors of RanGTP-importin-beta interaction, primary screen, biochemical, FRET, CFP-Ran, YFP-importin-beta, homogeneous | Ran GTPase (GTP-bound) - importin-beta complex | cell-free CFP-Ran/YFP-importin-beta FRET ratio | inhibition, % (concentration not given with the values) | actives 1.1% (n = 300,000);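 active = more than half of the replicate wells show a fall in the fluorescence ratio signal beyond about 16%, limit read from the data, passing the limit was not always enough; inconclusive = exactly half of the replicate wells pass the set limit; inactive = fewer than half of replicates pass the limit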;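 also: 0% = DMSO wells and 100% = Ran loaded with GDP instead of GTP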
# MEX-5 binding = MEX-5 zinc finger RNA-binding disruptors – biochemical, C. elegans, fluorescence polarization, MLPCN library, primary screen; actives 0.38% (n = 300,000); activity score (negative = inhibition of binding), % at 10 µM; MEX-5/FITC-TCR2 RNA binding; hits give low values; Zinc finger protein mex-5 (Caenorhabditis elegans), Q9XUB2; AID 1832, 2009;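 active = inhibition past about -25% in most replicates, and total fluorescence under double the plate's negative control median, limit read from the data; inconclusive = replicates evenly split on the limit, or fluorescence at least double controls; inactive = too little inhibition in most replicates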;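 also: 0% = DMSO and -100% = 5 µM competing unlabeled TCR2 RNA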
# Target sequence (Q9XUB2 whole entry, looked up): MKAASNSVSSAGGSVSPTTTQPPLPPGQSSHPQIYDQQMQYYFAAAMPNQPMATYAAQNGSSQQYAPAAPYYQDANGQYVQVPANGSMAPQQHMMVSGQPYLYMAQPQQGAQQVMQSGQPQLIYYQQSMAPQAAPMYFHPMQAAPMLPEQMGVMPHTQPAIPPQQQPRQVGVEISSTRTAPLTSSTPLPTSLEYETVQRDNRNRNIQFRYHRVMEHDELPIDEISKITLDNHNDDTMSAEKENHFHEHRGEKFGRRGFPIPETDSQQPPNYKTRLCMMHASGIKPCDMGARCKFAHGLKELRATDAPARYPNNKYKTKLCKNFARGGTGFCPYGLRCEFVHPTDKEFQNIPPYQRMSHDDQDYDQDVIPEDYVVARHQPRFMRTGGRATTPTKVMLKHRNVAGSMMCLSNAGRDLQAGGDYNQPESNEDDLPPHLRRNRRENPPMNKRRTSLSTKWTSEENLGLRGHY
# Runt-CBFb FRET = inhibitors of RUNX1 Runt–CBFb binding, primary screen, biochemical, FRET, Cerulean-Runt, Venus-CBFb, uHTS; inhibition, % at 20 µM; Cerulean-Runt/Venus-CBFb FRET ratio 530/480, 1 h; AID 1496, 2009; actives 0.46% (n = 220,000);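 active = inhibition over about 50% at 20 µM in the single-dose screen, limit read from the data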;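 also: 0% = DMSO wells and 100% = excess unlabeled CBFb competitor control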
#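 Measured by: fluorescence energy transfer, 422 nm excitation, 530/480 nm emission; test system: Cerulean-tagged RUNX1 Runt domain (FRET donor) fusion protein; buffer or medium: Tris pH 7.5 buffer with BSA; compound: one dose, 20 µM compound, 1% DMSO; times: two 1 h room-temperature incubations shielded from light; benchmarks: unlabeled CBFb 5 µM, positive control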
# Runt-SMMHC FRET = inhibitors of RUNX1 Runt–CBFb-SMMHC binding, primary screen, biochemical, FRET, Cerulean-Runt, Venus-CBFb-SMMHC, uHTS; Runt-related transcription factor 1 (Homo sapiens) + Core-binding factor subunit beta …; Cerulean-Runt/Venus-CBFb-SMMHC FRET ratio 530/480, 1 h; inhibition, % at 20 µM; actives 0.74% (n = 220,000);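 active = mean inhibition across duplicate retests at 20 µM reaching about 50%, limit read from the data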;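 also: 0% = DMSO wells and 100% = wells with excess untagged CBFb-SMMHC; inhibitors lower the FRET ratio by blocking Runt binding to CBFb-SMMHC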
# Runt-CBFb TRFRET = inhibitors of RUNX1 Runt–CBFb binding, biochemical, TR-FRET | shares compounds with Runt-CBFb FRET | TR-FRET RUNX1 Runt domain-CBFb binding | actives 20% (n = 480) | inhibition, % at 20 µM; in the data active = inhibition above about 40%
# YIC FRET counter = YIC intramolecular FRET probe signal interference, dose response, counter-screen for RanGTP-importin-beta inhibitor project, biochemical, fluorescence FRET; Purified YIC probe, intramolecular FRET ratio YFP/CFP; IC50, µM; shares compounds with RanGTP-Imp inh; actives 40% (n = 1,000);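 active = fitted half-maximal inhibitory concentration no more than tenfold above the top dose tested; inconclusive = flat fit with 30 to 70% activity, or poor fit; inactive = half-maximal concentration beyond tenfold above the top dose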
# KLK7 act conf = proKLK7 zymogen activators, confirmation, biochemical, fluorescence intensity, triplicate; purified proKLK7, EDANS-DABCYL substrate fluorescence; scaled: vehicle 0, mature enzyme 100; actives 68% (n = 3,200); shares compounds with proKLK7 act; AID 686949, 2013; activation, % at 7 µM;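 active = activation, as change over the incubation, above the mean of all tested compounds plus 3 SD, cut at about 13% in these data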
# EDANS interfere = EDANS-DABCYL substrate optical interference, artefact control for kallikrein-7 zymogen activator project, biochemical, fluorescence intensity, high throughput. no enzyme, 4 h; solvent 0%, active enzyme control 100%. AID 686952, 2013. actives 80% (n = 3,200). shares compounds with proKLK7 act. activation, % at 7 µM;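 active = activation above the all-compound mean plus 3 SD, ignoring values outside control-based bounds, cut at about 4.8% in these data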;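 also: value is the 4 h activation minus the activation read at time zero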
# Active calls of the source: *; ? = inconclusive; . = no result given. Shown are actives, neighbours in structure and some others; about 2.1% of the full set was active somewhere.
SMILES,proKLK7 act,RanGTP-Imp inh,MEX-5 binding,Runt-CBFb FRET,Runt-SMMHC FRET,YIC FRET counter,others
COc1ccc2oc(-c3ccncc3)cc(=O)c2c1,21*,.,.,.,.,.,KLK7 act conf=37*;EDANS interfere=33*
CC(=O)Oc1cc2oc(=O)cc(C)c2cc1OC(C)=O,68*,30*,-4,81*,42,45*,KLK7 act conf=77*;EDANS interfere=90*
COc1ccc(-c2sc(NC(=O)c3ccc(C)cc3)nc2-c2ccc([N+](=O)[O-])cc2)cc1,0,-46,3,-30,-133,.,
Cc1c(CCC(=O)NCCCN2CCCC2=O)c(=O)oc2c(C)c(O)ccc12,79*,33*,0,.,.,16*,KLK7 act conf=63*;EDANS interfere=77*
CCOC(=O)c1cc2c(=O)n3cccc(C)c3nc2n(CCOC)c1=NC(C)=O,15*,70*,-1,94*,87*,.,Runt-CBFb TRFRET=-3;KLK7 act conf=10;EDANS interfere=9.4*
CCOC(=O)c1cc2c(=O)n3ccccc3nc2n(Cc2ccco2)c1=NC(=O)c1cccc(OC)c1,29*,33*,-4,99*,86*,.,Runt-CBFb TRFRET=55*;KLK7 act conf=42*;EDANS interfere=53*
COc1ccc(COC(=O)N/N=C/c2cccs2)cc1,1,1,0,.,.,.,
O=Cc1ccc(O)cc1O,-2,5,-1,.,.,.,
CCOC(=O)c1cc(CC)sc1NC(=O)CSc1nc2ccccc2c(=O)n1Cc1ccco1,0,-2,1,-1,-1,.,
COC(=O)c1ccc(C(=O)OC)c(NC(=O)Oc2ccccc2)c1,38*,14,-2,66*,132*,.,Runt-CBFb TRFRET=36;KLK7 act conf=75*;EDANS interfere=75*
N#CC1=C(N)Oc2cc3ccccc3cc2C1c1cccnc1 (centres undefined),0,-2,1,-1,-2,.,
Cc1ccc2nc3c(cc(C(=O)NCC4CCCO4)c(=N)n3CCCOC(C)C)c(=O)n2c1 (centres undefined),106*,.,.,11,41,.,KLK7 act conf=45*;EDANS interfere=44*
c1ccc2sc(NCC3CCCO3)nc2c1 (centres undefined),0,7,0,-3,1,.,
CC1(C(=O)NS(=O)(=O)c2cccc(OC(F)F)c2)CCN1C(=O)CC(c1ccccc1)c1ccccc1 (centres undefined),0,.,.,.,.,.,
COc1ccc2cc(-c3nc4ccccc4n3C)c(=O)oc2c1,22*,44*,-1,60*,127*,11*,Runt-CBFb TRFRET=24;KLK7 act conf=39*;EDANS interfere=35*
COc1ccc(CN2CCN(c3ccccc3OC)CC2)cc1OC,-1,0,1,.,.,.,
COCCNC(=O)C(c1ccc(F)cc1)N(C(=O)CCC(=O)Nc1ccccn1)C1CCCCC1 (centres undefined),0,2,0,.,.,.,
CC1(C(=O)O)CCCN(C(=O)c2ccc(F)cc2Cl)C1 (centres undefined),-1,.,.,.,.,.,
Cc1c(Cc2ccccc2)c(=O)oc2cc(O)ccc12,88*,4,.,66*,128*,.,Runt-CBFb TRFRET=-5;KLK7 act conf=71*;EDANS interfere=80*
Clc1ccc(-c2csc(N3CCCCCC3)n2)cc1,-1,-1,2,.,.,.,
C[C@]12c3[nH]c4cc(-c5ccco5)ccc4c3CCN1C(=O)[C@@H](CC(=O)NCC13CC4CC(CC(C4)C1)C3)C[C@@H]2C(=O)N1CCCCC1,-7,.,.,.,.,.,
Cc1c(C)c2cc(Cl)c(O)c(CN3CCCC(C)C3)c2oc1=O (centres undefined),42*,?,-1,84*,139*,.,Runt-CBFb TRFRET=33;KLK7 act conf=69*;EDANS interfere=73*
Cc1c(O)ccc2c3c(c(=O)oc12)CCC(C)C3 (centres undefined),39*,37*,0,66*,118*,14*,Runt-CBFb TRFRET=20;KLK7 act conf=63*;EDANS interfere=84*
CC1(C(=O)Nc2ccc3c(c2)OCCO3)CN(S(C)(=O)=O)CC(=O)N1Cc1cccs1 (centres undefined),0,.,.,.,.,.,
Cc1cccc(N2CCN(C(=O)Cn3nc(C)n4cccc4c3=O)CC2C)c1 (centres undefined),0,-3,2,.,.,.,
SMILES,proKLK7 act,RanGTP-Imp inh,MEX-5 binding,Runt-CBFb FRET,Runt-SMMHC FRET,YIC FRET counter,others
CCC(O)(c1ccc(NC(=O)OC(C)(C)C)cc1)c1cc(OC)cc(OC)c1 (centres undefined),0,.,.,.,.,.,
Cc1nc2sc(C(=O)NCc3nccs3)c(N)c2c(C)c1Cl,84*,.,.,.,.,.,KLK7 act conf=63*;EDANS interfere=68*
Cc1ccc2nc(N3CCN(C(=O)c4cccs4)CC3)c(C#N)cc2c1,-1,18*,-2,56*,124*,16*,Runt-CBFb TRFRET=-30
Cc1cc(=O)oc2c(CN3CCCCC3)c(O)c(Cl)cc12,61*,9,-1,62*,134*,.,Runt-CBFb TRFRET=-6;KLK7 act conf=61*;EDANS interfere=60*
CCCC1C(C#N)=C(N)Oc2cc(C)n(C)c(=O)c21 (centres undefined),-20,18*,-2,95*,97*,>50,Runt-CBFb TRFRET=63*
C=CCNc1nc2cc(-c3cccc(NC(C)=O)c3)sc2c(=O)n1C,0,.,.,.,.,.,
CN(C(=O)CSc1nc2ccccc2n1C)C1CCS(=O)(=O)C1 (centres undefined),0,.,.,.,.,.,
Cc1cc(=O)oc2c(CN3CCC(C)CC3)c(O)c(Cl)cc12,70*,.,-40*,77*,140*,.,Runt-CBFb TRFRET=41*;KLK7 act conf=65*;EDANS interfere=66*
COc1cc(C2c3[nH]c4ccccc4c3CC3COC(=O)N32)cc(OC)c1O (centres undefined),0,.,.,.,.,.,
O=C(CC1Sc2ccccc2NC1=O)OCc1cc(=O)oc2cc(O)ccc12 (centres undefined),188*,?,0,62*,.,.,Runt-CBFb TRFRET=49*;KLK7 act conf=272*;EDANS interfere=279*
CCCC(=O)Nc1nn(CC)c2nc3ccc(C)cc3cc12,2,?,-1,.,.,.,
CC(C)Cc1nnc(NC(=O)CCC(=O)N2CCC(C)CC2)s1,0,-1,0,.,.,.,
CCN1CCN(Cc2c(O)c(Cl)cc3c(C)cc(=O)oc23)CC1,71*,27*,-7,94*,168*,39*,Runt-CBFb TRFRET=18;KLK7 act conf=81*;EDANS interfere=80*
